Bioassay records deposited in PubChem BioAssay by several laboratories.
Jurkat NFkB inh: inhibitors of induced NF-kB luciferase reporter, primary screen, TCR NF-kB activation inhibitor project, cell-based, luminescence, uHTS. Jurkat, PMA/ionomycin-induced NF-kB luciferase reporter. inhibition, % at 4 µM. 330,000 compounds, 0.53% hits. AID 435003, 2010; in the data active = inhibition above about 50%
UPR CHOP act: activators of apoptotic CHOP UPR arm, primary screen, cell-based, CHO-CHOP luciferase reporter, luminescence, uHTS. UPR activation; percent of tunicamycin response over DMSO baseline. activation, % at 10 µM. 330,000 compounds, 0.34% hits. AID 449763, 2010;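 active = at 10 µM dose, activation of 40% or more, normalized to positive control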;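 note: 100% = tunicamycin at 10 µg/mL and 0% = DMSO alone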
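assay system = CHO CHOP reporter cells | amount = 500 CHO-CHOP cells per well | buffer or medium = F12 with 10% FBS | incubation = 16-18 h cell attachment, then 6 h compound exposure, 37 °C | detection = luminescence read with Steady-Glo | read-out = percent activation relative to tunicamycin control | controls = tunicamycin high control, DMSO low control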
XBP1 UPR activ: activators of adaptive XBP1 UPR arm, primary screen, cell-based, CHO-XBP1 luciferase reporter, luminescence, uHTS; IRE1-XBP1 UPR activation; percent of tunicamycin response, DMSO as zero; activation, % at 20 µM; 330,000 compounds, 0.33% hits;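 active = versus positive control, 20 µM dose yields 30% or more activation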;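 note: 100% = tunicamycin at 10 µg/mL and 0% = DMSO only wells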
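Signal: luciferase luminescence; Assay system: CHO-XBP1 luciferase reporter cells; Amount: one thousand reporter cells per well; Dosing: 20 µM single concentration, DMSO 1%; Benchmarks: high control tunicamycin 10 µg/mL final, low control DMSO vehicle only; Schedule: 6 h compound exposure at 37 °C, 5% CO2; Evaluation: percent activation relative to tunicamycin reference.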
CHOP inh: inhibitors of CHOP promoter induction, primary screen, cell-based, unfolded protein response, luciferase reporter; CHO-K1 CHOP-promoter luciferase, tunicamycin-induced, 15-18 h; inhibition, % at 10 µM; 220,000 compounds, 3.8% hits; AID 2732, 2010;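 active = compounds that reduced the stress-induced luciferase reporter signal by more than about 70% of percent inhibition, limit read from the data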;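 note: 0% = tunicamycin plus vehicle and 100% = wells without tunicamycin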
697 NFkB inh: inhibitors of PMA/ionomycin-induced NF-kB reporter, 697 cells, primary screen, B-cell NF-kB inhibitor project, cell-based, luminescence, uHTS; 697 B-cell NF-kB luciferase reporter, 16 h; inhibition, % at 4 µM; 330,000 compounds, 0.33% hits; in the data active = inhibition above about 35%
Jurkat NFkB conf: PMA/ionomycin-induced NF-kB reporter inhibitors, Jurkat retest, confirmation, T-cell NF-kB inhibitor project, cell-based, luminescence, single concentration. inhibition, % at 4 µM. 2,700 compounds, 27% hits. shares compounds with Jurkat NFkB inh. Jurkat NF-kB luciferase, 16 h;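 active = inhibition reaching about 45% at 4 µM in either replicate, limit read from the data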;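 note: plate controls were PMA/ionomycin stimulated DMSO wells for no effect and unstimulated DMSO wells for full effect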
* = called active by the depositor. The sample as a whole holds a higher share of hits than the screen did.

Screening c1ccc(-c2nnc3ccc(N4CCC5(CC4)OCCO5)nn23)cc1 returned Jurkat NFkB inh 1, UPR CHOP act 0, XBP1 UPR activ 4, CHOP inh -9 and 697 NFkB inh -1.
`O=C(N/N=C\c1c(O)ccc2ccccc12)c1cncc(Br)c1` gave Jurkat NFkB inh 52*, UPR CHOP act -5, XBP1 UPR activ -2, 697 NFkB inh -8 and Jurkat NFkB conf 79*.
Screening CC(=O)Nc1cccc(OCCCNC(=O)c2cccc3ccccc23)c1 returned Jurkat NFkB inh 1, UPR CHOP act 2, XBP1 UPR activ 3, CHOP inh -8 and 697 NFkB inh 7.
`CN(C)c1ccc(C2CNC(c3ccc(Cl)c([N+](=O)[O-])c3)c3[nH]c4ccccc4c32)cc1` (centres undefined) gave Jurkat NFkB inh 17, UPR CHOP act -1, XBP1 UPR activ -1, CHOP inh 57 and 697 NFkB inh 4.
For O=C(CCCCCn1c(=S)[nH]c2cc3c(cc2c1=O)OCO3)N1CCN(Cc2ccccc2)CC1 the results were Jurkat NFkB inh 4, UPR CHOP act -2, XBP1 UPR activ 1, CHOP inh 40 and 697 NFkB inh -43.
`CCc1cc2c(=O)n(Cc3ccco3)c(SCc3c(C)noc3C)nc2s1` gave Jurkat NFkB inh 55*, UPR CHOP act 1, XBP1 UPR activ 1, 697 NFkB inh 2 and Jurkat NFkB conf 28.
Screening Cn1nccc1C(=O)N1CCN(c2ccccc2F)CC1 returned Jurkat NFkB inh 6, UPR CHOP act 1, XBP1 UPR activ -1 and 697 NFkB inh 14.
For COc1ccc(NC(=O)c2nc[nH]c2C(=O)Nc2ccccc2C)cc1 the results were Jurkat NFkB inh 53*, UPR CHOP act 0, XBP1 UPR activ 0, CHOP inh 64, 697 NFkB inh -23 and Jurkat NFkB conf 12.
For CC(C)(C)c1cc(NC(=O)c2ccc(OC3CCCC3)cc2)no1 the results were Jurkat NFkB inh -38, UPR CHOP act 4, XBP1 UPR activ 4, CHOP inh 24 and 697 NFkB inh -71.
Screening CSc1nc(Oc2ccccc2)c2sccc2n1 returned Jurkat NFkB inh 14, UPR CHOP act -4, XBP1 UPR activ -1, CHOP inh 51 and 697 NFkB inh 5.
`CC(=O)c1ccc(N2CCN(S(=O)(=O)c3ccc4c(c3)CC(C)N4C(=O)C3CC3)CC2)cc1` (centres undefined) gave Jurkat NFkB inh 58*, UPR CHOP act 10, XBP1 UPR activ -3, 697 NFkB inh -10 and Jurkat NFkB conf 40.
Screening Cc1ccccc1OCc1nc(-c2cccnc2)no1 returned Jurkat NFkB inh -39, UPR CHOP act 1, XBP1 UPR activ 1, CHOP inh 3 and 697 NFkB inh -18.
For COc1cccc(-c2noc(-c3cccnc3)n2)c1 the results were Jurkat NFkB inh -90, UPR CHOP act 2, XBP1 UPR activ 4, CHOP inh -17 and 697 NFkB inh -155.
For O=C(CSc1ccccc1Cl)N1CCOCC1 the results were Jurkat NFkB inh -5, UPR CHOP act 1, XBP1 UPR activ -4 and 697 NFkB inh -9.
Screening Cc1ccc(S(=O)(=O)N2CCCCC2)cc1NC(=O)Cc1c[nH]c2ccccc12 returned Jurkat NFkB inh 66*, UPR CHOP act 2, XBP1 UPR activ -1, CHOP inh 5, 697 NFkB inh -79 and Jurkat NFkB conf 21.
COc1ccc(CC(=O)NCc2ccc(-n3cccc3)cc2)cc1OC was read as Jurkat NFkB inh 55*, UPR CHOP act 0, XBP1 UPR activ 4, 697 NFkB inh -48 and Jurkat NFkB conf 18.
N#C/C(=N\Nc1cccc(F)c1)C(=N)N1CCCCCC1 was read as Jurkat NFkB inh -168, UPR CHOP act 4, XBP1 UPR activ -3, CHOP inh -30, 697 NFkB inh -143 and Jurkat NFkB conf -53.
Screening Oc1ccc(C2=NNC(=NCc3ccc4c(c3)OCO4)SC2)c(O)c1 returned Jurkat NFkB inh 52*, UPR CHOP act 4, XBP1 UPR activ 6, CHOP inh 19, 697 NFkB inh -51 and Jurkat NFkB conf 16.
Screening COc1ccccc1N1CCN(C(=O)c2ccc(-c3ccc(Cl)cc3)o2)CC1 returned Jurkat NFkB inh 63*, UPR CHOP act -1, XBP1 UPR activ 11, 697 NFkB inh -48 and Jurkat NFkB conf 53*.
`Cc1ccc2c(c1)N(C)/C(=C/c1cccc[n+]1C)S2` gave Jurkat NFkB inh 75*, UPR CHOP act -3, XBP1 UPR activ -7, 697 NFkB inh 9 and Jurkat NFkB conf 17.
For Cc1nc2cc(NC(=O)Nc3cccc([N+](=O)[O-])c3)ccc2n1C the results were Jurkat NFkB inh -166, UPR CHOP act 1, XBP1 UPR activ 1, 697 NFkB inh -216 and Jurkat NFkB conf -118.
Cc1ccc(C(=O)OCC(=O)N2CCNC2=O)c(C)c1 was read as Jurkat NFkB inh -35, UPR CHOP act 3, XBP1 UPR activ 5 and 697 NFkB inh -27.
`COc1ccc(-n2ncc3c(NCc4ccc5c(c4)OCO5)ncnc32)cc1` gave Jurkat NFkB inh -38, UPR CHOP act 4, XBP1 UPR activ 7, CHOP inh 49 and 697 NFkB inh -18.
For CC(Oc1ccc(Cl)cc1Cl)c1nc(-c2ccc(NC(=O)c3ccncc3)cc2)no1 (centres undefined) the results were Jurkat NFkB inh 51*, UPR CHOP act 9, XBP1 UPR activ 7, CHOP inh 56, 697 NFkB inh -3 and Jurkat NFkB conf 57*.
For COc1ccc(N(CC(=O)Nc2ccc(Cl)cc2)S(=O)(=O)c2c(C)n[nH]c2C)cc1 the results were Jurkat NFkB inh 14, UPR CHOP act -1, XBP1 UPR activ -7 and 697 NFkB inh 15.
Screening Cc1ccc(OCC(=O)NCCCNC(=O)c2ccccn2)cc1 returned Jurkat NFkB inh -13, UPR CHOP act -1, XBP1 UPR activ -2 and 697 NFkB inh -11.
For Cc1ccc(CNC(=O)Cc2ccc(-n3cccc3)cc2)cc1 the results were Jurkat NFkB inh 53*, UPR CHOP act -1, XBP1 UPR activ -2, CHOP inh -12, 697 NFkB inh -42 and Jurkat NFkB conf 4.
For C(=N\Nc1nc(-c2ccccn2)nc2ccccc12)/c1ccccc1 the results were Jurkat NFkB inh 101*, UPR CHOP act 527*, XBP1 UPR activ 13, CHOP inh 88*, 697 NFkB inh -30 and Jurkat NFkB conf 15.
